Screening data (PubChem)
In the library only some 1.3% were active in any assay of this set; here they are far more common.
LANA-H2B inh: blocks KSHV LANA binding to histone H2A/H2B | 320,000 tested, 0.6% active | cell-free LANA-H2A/H2B peptide, fluorescence polarization | inhibition, % (test concentration not listed); in the data active = inhibition mostly above about 10%, no sharp cut-off; inactive = mostly below about 6.7%
Lipid droplet: hepatic lipid droplet formation modulation; inhibition, % at 6.5 µM; AID 1656; AML12 mouse hepatocytes, oleate lipid droplets, BODIPY imaging; 240,000 tested, 0.4% active;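 active = lipid droplet intensity inhibited by at least 50%, with more than 500 cells counted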
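Technique: fluorescence imaging, 20x objective, two fields per well / Assay system: AML12 hepatocytes (mouse) / Measure: % inhibition of lipid droplet signal / Doses: 6.5 µM single-point dosing / Incubation: overnight exposure / Reagent: 100 µM oleic acid challenge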
GSK3beta inhib: inhibitors of human GSK3beta kinase; P49841; GST-GSK3beta kinase, ADP-Glo luminescence, 60 min; stronger effect = lower value; activity score (negative = inhibition), % at 10 µM; 300,000 tested, 0.038% active; AID 2097;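 active = more than half of replicate wells score below -50%, meaning over 50% inhibition versus plate controls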
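Test system: GST-tagged human GSK3beta kinase, cell-free; evaluation: activity score scaled between in-plate DMSO and GW8510 controls; measured by: ADP-Glo luminescence; incubation: 60 min reaction, RT; benchmarks: DMSO and 20 µM GW8510; reagent: peptide substrate plus 25 µM ATP (final); medium: Tris/MgCl2 kinase buffer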
GSK3A inh: inhibitors of human GSK-3 alpha kinase; ADP-Glo luminescence, 60 min; inhibition, % at 10 µM; 320,000 tested, 0.1% active;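 active = more than half of replicates show inhibition above 20%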;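 note: GST-tagged GSK-3 alpha with peptide substrate and 25 µM ATP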
TAG inh: triacylglycerol accumulation inhibition | inhibition, % at 12.5 µM | 230,000 tested, 0.66% active | H9c2 cells, Nile Red lipid (TAG) fluorescence; cells loaded with 200 µM oleic acid | AID 651582;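 active = pattern-corrected inhibition of lipid staining of at least 50% with the nuclear-stain viability signal not falling by more than 50%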
STK33 kinase inh: human STK33 kinase inhibition; purified STK33, MBP phosphorylation, ADP-Glo luminescence; inhibition, % at 10 µM; 320,000 tested, 0.073% active;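 active = inhibition at or above 25%, using the most active replicate where run in duplicate; inactive = inhibition below 25%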
Target sequence (Q9BYT3 whole entry, looked up): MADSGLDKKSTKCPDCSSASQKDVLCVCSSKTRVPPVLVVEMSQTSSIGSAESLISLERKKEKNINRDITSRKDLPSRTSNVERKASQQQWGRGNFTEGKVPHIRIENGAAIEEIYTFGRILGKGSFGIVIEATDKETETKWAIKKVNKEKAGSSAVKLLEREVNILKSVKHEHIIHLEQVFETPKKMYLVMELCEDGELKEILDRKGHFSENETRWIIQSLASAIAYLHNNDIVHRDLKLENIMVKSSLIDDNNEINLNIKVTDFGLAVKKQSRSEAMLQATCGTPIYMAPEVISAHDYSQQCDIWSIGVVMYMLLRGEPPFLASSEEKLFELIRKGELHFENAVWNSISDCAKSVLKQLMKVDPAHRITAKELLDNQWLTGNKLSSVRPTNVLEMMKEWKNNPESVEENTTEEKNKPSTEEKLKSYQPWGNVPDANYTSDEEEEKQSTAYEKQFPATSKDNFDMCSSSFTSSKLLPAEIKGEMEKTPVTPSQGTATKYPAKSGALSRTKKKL
Large screens that a line does not name were inactive; ! = a repeat was not active.

Cc1ccc(S(=O)(=O)N2CCN(CC(=O)N/N=C\c3ccc(Cl)c([N+](=O)[O-])c3)CC2)cc1	none (no result: TAG inh)
O=C(CCc1nc2sc3c(c2c(=O)[nH]1)CCCC3)NCCOc1ccccc1	none (no result: Lipid droplet)
CN(C(=O)CCc1nnc(-c2ccc(-c3ccccc3)cc2)o1)C1CCOCC1	LANA-H2B inh 15
CCCN1C(=O)/C(=C2\SC(N3CCCCC3)=NC2=O)c2ccccc21	TAG inh 51 (no result: Lipid droplet)
Cn1c(SC/C=C/c2ccccc2)nnc1-c1cnccn1	none
Cc1ccccc1NC(=O)CSc1n[nH]c(-c2ccco2)n1	LANA-H2B inh 16
COc1ccc(NC(=O)CCC2COc3ccccc3O2)c(OC)c1 (centres undefined)	none
CC1CCC(=NNc2ccc(C(F)(F)F)cc2[N+](=O)[O-])CC1 (centres undefined)	none (no result: TAG inh)
CCN(CC)CCCNc1nc(N)c([N+](=O)[O-])c(NCCO)n1	none
CC(=O)Nc1ccc(Nc2c3c4c(cccc4n(C)c2=O)C(=O)c2ccccc2-3)cc1	none (no result: TAG inh)
C#CCOCCOCCOCCNc1nc(N2CCN(C(=O)CCCCCCCCCCNC(=O)[C@H](CCCCN)n3cc(C[C@@H](C)CC)nn3)CC2)nc(N2CCN(C(=O)CCCCCCCCCCNC(=O)[C@H](CCCN=C(N)N)n3cc(C[C@@H](C)CC)nn3)CC2)n1	STK33 kinase inh 29 (no result: Lipid droplet, GSK3beta inhib)
C#CCOCCOCCOCCNc1nc(N2CCOCC2)nc(N2CCN(C(=O)CCCCCCCCCCNC(=O)[C@H]([C@@H](C)CC)n3cc(CCCCN=C(N)N)nn3)CC2)n1	none (no result: Lipid droplet, GSK3beta inhib)
Cc1occc1C(=O)N/N=C/C=C/c1ccc(N(C)C)cc1	none
Cc1cc(C)n(C2CC(=O)N(c3cc(Cl)cc(Cl)c3)C2=O)n1 (centres undefined)	none
O=C(Nc1ccccc1)c1cccc(C(=O)Nc2ccccc2)n1	none
COc1ccccc1N1CCN(C(=O)c2ccc(CSc3ccccc3)cc2)CC1	none (no result: TAG inh)
CCOc1ccc(/C=C2\CCCc3c2nc2ccccc2c3C(=O)O)cc1OC	LANA-H2B inh 121
O=S(=O)(O)c1cccc(N=Nc2c(O)ccc3ccccc23)c1	STK33 kinase inh 60
O=C(/C=C/c1c[nH]c2ccccc12)c1ccccc1	none (no result: TAG inh)
CCOc1ccccc1Cn1c(=O)sc2ccccc21	LANA-H2B inh 37.1
Cc1ccc(Sc2ccc(NC(=O)CCl)cc2)cc1C	TAG inh 63.0
COc1ccc(/C=C2\CCCc3c2nc2ccccc2c3C(=O)O)cc1OC	LANA-H2B inh 91 (no result: TAG inh)
O=C(O)CCN1C(=O)C2C3c4ccccc4C(c4ccccc43)[C@@H]2C1=O (some centres undefined)	none
O=C(CCCOc1ccccc1)Nc1ccc(Cl)c(S(=O)(=O)N2CCOCC2)c1	none (no result: Lipid droplet, GSK3beta inhib)
Cc1cccc(-n2nnnc2SCC(=O)NCC2(N3CCOCC3)CCCCC2)c1C	LANA-H2B inh active (no result: Lipid droplet, GSK3beta inhib)
Cc1oc2ccccc2c1CC(=O)NCCCN(C)C	none
COc1ccc(/C=N/NC(=O)c2cccc(NC(=O)c3ccccc3)c2)c(C(=O)O)c1OC	none
CN1CCN(c2ccc(NC(=O)c3ccc(-c4ccc(Cl)cc4)o3)cc2)CC1	LANA-H2B inh 66
CCOC(=O)c1ccccc1Nc1cn(C(C)=O)c2ccccc12	none
O=Nc1ccc(O)c2ncccc12	TAG inh 67
CN(C)CCCNc1nc(N)c([N+](=O)[O-])c(NCCO)n1	GSK3A inh 50
COCCNC(=S)NNC(=O)c1ccco1	LANA-H2B inh 61.0 (no result: TAG inh)
CN1CCN(c2ccc(NC(=O)c3ccc(-c4cccc([N+](=O)[O-])c4)o3)cc2)CC1	STK33 kinase inh 36 (no result: TAG inh)
O=C(O)c1ccc(NC(=O)c2cccc(C(=O)Nc3ccc(C(=O)O)cc3)n2)cc1	STK33 kinase inh 33.9 (no result: TAG inh)
CCC(=O)Nc1ccc(S(=O)(=O)Nc2ncccn2)cc1	none
Cc1ccc(N(CC(=O)O)C2SC(=O)NC2=O)cc1 (centres undefined)	none
Nc1c(C(=O)O)ccc2c1C(=O)c1ccccc1C2=O	GSK3A inh 58.2, STK33 kinase inh 52.3
Cc1ccsc1C1C2=C(CCCC2=O)Nc2ncnn21 (centres undefined)	none (no result: TAG inh)
O=c1c(=Nc2ccccc2O)c(=O)c2ccccc12	none
Cc1ccc(C)c(NC(=O)C2CCN(S(=O)(=O)c3ccc4c(c3)NC(=O)CO4)CC2)c1	none (no result: TAG inh)
CCNc1ccc2noc3c2c1C(=O)c1ccccc1-3	LANA-H2B inh 28 (no result: TAG inh)
COCCOC(=O)c1[nH]c2c(c1C)C(=O)CC(c1ccco1)C2 (centres undefined)	TAG inh 60
O=C1c2ccccc2C(=O)c2c1cccc2N1CCCC1	none (no result: TAG inh)
O=C(C1=C(O)C(=O)N(CCCN2CCOCC2)C1c1ccccn1)c1cc2ccccc2o1 (centres undefined)	LANA-H2B inh 28 (no result: Lipid droplet)
Clc1ccc(Cn2ncc3c(N4CCCCC4)ncnc32)c(Cl)c1	none (no result: TAG inh)
COCCn1c(SCc2ccc(Cl)cc2)nc2c1c(=O)[nH]c(=O)n2C	none (no result: Lipid droplet)
O=C(O)c1ccc(N=Cc2c(O)ccc3ccccc23)cc1	none (no result: TAG inh)
CSc1nsc(SCC(=O)Nc2ccc(C(N)=O)cc2)n1	LANA-H2B inh 31 (no result: TAG inh)
Oc1ccc2ccccc2c1N=Nc1ccccn1	none
COc1cc(C(C)=O)ccc1OCC(=O)Nc1cc(Cl)ccc1-n1cncn1	none (no result: LANA-H2B inh, Lipid droplet, GSK3beta inhib, GSK3A inh, STK33 kinase inh)
NC(=S)Nc1cccc2cn[nH]c12	none
O=C(COC(=O)COc1ccccc1)NCc1ccco1	LANA-H2B inh 18 (no result: Lipid droplet)
COc1ccc2nc(-c3ccccn3)[nH]c2c1	TAG inh 69.9
Cc1ccc(NC(=O)CCCOc2ccccc2)cc1S(=O)(=O)N1CCOCC1	LANA-H2B inh 20 (no result: Lipid droplet, GSK3beta inhib)
O=C(O)c1ccc(N=Cc2c(O)ccc3oc4c(c23)CCCC4)cc1	STK33 kinase inh 46 (no result: Lipid droplet)
N#C/C(=C\C=C\c1ccccc1)C(=O)Nc1ccccc1	none (no result: TAG inh)
Cc1ccc(NC(=O)CN(C)C(=O)c2cc3c(s2)CCCCC3)cc1	LANA-H2B inh 21.4 (no result: Lipid droplet, GSK3beta inhib)
CCCCc1nc(SCC(=O)Nc2nnc(CCCC)s2)n[nH]1	none
COc1ccccc1CC(=O)N(Cc1ccccc1)c1ccc(C)cc1	LANA-H2B inh 22
C=CCn1c(=O)c2ccc(C(=O)NCc3ccccc3)cc2n(Cc2cccc(Cl)c2)c1=O	none
Cc1ccccc1NC(=O)Cc1nc(COC(=O)C(C)C)cs1	none
Cc1ccc(NC(=O)c2scc3c2CCCC3)cc1	none (no result: Lipid droplet, TAG inh)
